# Source: PubChem
# Rows were chosen to be rich in hits. Some 2.9% of all compounds tested hit in one or more screens of this group.
# SENP8 block-1: blocks human SENP8 cleavage of Nedd8 substrate; Q96LD8; recombinant SENP8, Nedd8 substrate fluorescence; inhibition, % at 20 µM; 360,000 compounds, 0.64% hits; in the data active = inhibition mostly above about 40%, no sharp cut-off; inactive = mostly below about 27%
# Apaf1 inhib: inhibitors of human Apaf-1 apoptosome | inhibition, % at 20 µM | 330,000 compounds, 0.71% hits | reconstituted apoptosome caspase-3 activity, DEVD-Rh110 fluorescence | O14727; active = inhibition of at least 40% at 20 µM;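 note: plate controls were DMSO wells for no effect and DEVD-CHO caspase inhibitor wells for full effect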
#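 System: reconstituted apoptosome with Apaf-1, cytochrome c, caspase-9, procaspase-3, dATP; Signal: Rh110 fluorescence intensity; Schedule: 30 min compound preincubation, 50 min activation, room temperature; Reagent: cytochrome c trigger plus (Z-DEVD)2-Rh110 caspase-3 substrate.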
# SENP8 block-2: blocks the human protease SENP8 | Q96LD8 | purified SENP8, Z-RLRGG-aminoluciferin cleavage, luminescence | inhibition, % at 10 µM | 330,000 compounds, 1.2% hits | AID 2540; in the data active = inhibition above about 50%
# SENP7 block: blocks the human protease SENP7. Q9BQF6. inhibition, % at 5 µM. 330,000 compounds, 1.5% hits. recombinant SENP7, Z-RLRGG-aminoluciferin luminescence, 40 min;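 active = inhibition above about 50% at the single test dose, limit read from the data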;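 note: plate controls were DMSO with enzyme for no effect and no enzyme buffer wells for full effect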
# SENP1 FRET inh: blocks the human SENP1 SUMO protease catalytic domain; Q9P0U3; recombinant SENP1 catalytic domain, CyPet-SUMO1-YPet FRET cleavage; 360,000 compounds, 0.21% hits; inhibition, % at 10 µM;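 active = inhibition at least 30% at 10 µM, raw YFP signal under a set limit, fluorescence ratio 0.5 to 1.5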;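 note: 0% = enzyme with DMSO and 100% = no enzyme wells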
# Target sequence (Q9P0U3 419-644 limits assumed): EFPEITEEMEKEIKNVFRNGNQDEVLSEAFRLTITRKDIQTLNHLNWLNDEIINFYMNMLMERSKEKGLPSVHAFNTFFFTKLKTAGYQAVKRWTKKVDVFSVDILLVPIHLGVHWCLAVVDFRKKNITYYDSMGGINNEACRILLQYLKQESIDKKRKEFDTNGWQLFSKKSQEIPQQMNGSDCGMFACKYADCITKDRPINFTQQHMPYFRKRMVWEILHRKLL
#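 Material: hSENP1 catalytic domain, recombinant; medium: Tris pH 8 with BME, BSA, NP40 and catalase; compound: single concentration of 10 µM compound, 0.5% DMSO final; technique: FRET read of cyan and yellow fluorescence; timing: 50 min enzyme reaction, room temperature, light-protected; reagent: SFCypet-SUMO1-SFYpet substrate at 25 nM; control set: no-enzyme low, enzyme-DMSO high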
# SENP6 block: blocks the human protease SENP6 | Q9GZR1 | Recombinant SENP6 catalytic domain, aminoluciferin luminescence | inhibition, % at 10 µM | 330,000 compounds, 1.8% hits | AID 2599;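 active = inhibition above about 50% at the single tested dose, limit read from the data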;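 note: plate controls were DMSO wells with enzyme for no effect and DMSO wells lacking enzyme for full effect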
# SENP8 confirm: confirmation of human SENP8 protease inhibitors. 6,200 compounds, 40% hits. shares compounds with SENP7 block. inhibition, % at 12.5 µM. AID 488912. Recombinant SENP8, Z-RLRGG-aminoluciferin luminescence, 60 min;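 active = mean inhibition across replicates above about 50%, limit read from the data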
# SENP6 conf: human SENP6 inhibition, confirmed | shares compounds with SENP7 block | recombinant SENP6, Z-RLRGG-aminoluciferin luminescence | inhibition, % at 12.5 µM | 6,200 compounds, 58% hits
# SENP7 confirm: confirmation of human SENP7 protease inhibitors | shares compounds with SENP7 block | recombinant SENP7, Z-RLRGG-aminoluciferin luminescence, 40 min | inhibition, % at 12.5 µM | 6,200 compounds, 69% hits | AID 488917
# Casp3 SENP sel: caspase-3 inhibition (SENP selectivity assay); shares compounds with SENP7 block; purified caspase-3, Z-DEVD-aminoluciferin luminescence, 60 min; inhibition, % at 12.5 µM; 6,200 compounds, 60% hits; AID 488918;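 active = mean inhibition above about 50%, limit read from the data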;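 note: plate controls were enzyme with DMSO for no effect and wells without caspase-3 for full effect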
# Target sequence (P42574 28-227 limits assumed): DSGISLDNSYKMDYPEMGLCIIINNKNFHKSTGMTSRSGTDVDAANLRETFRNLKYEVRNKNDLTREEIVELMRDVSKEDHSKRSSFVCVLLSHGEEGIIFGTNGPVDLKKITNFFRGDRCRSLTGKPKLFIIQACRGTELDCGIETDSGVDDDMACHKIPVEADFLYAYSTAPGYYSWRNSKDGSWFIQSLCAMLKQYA
# SENP luc ctr: counter-screen for SENP inhibitors: luminescence interference; inhibition, % at 12.5 µM; 6,200 compounds, 39% hits; shares compounds with SENP7 block; AID 488919; Pre-incubated SENP8/Z-RLRGG-aminoluciferin, luciferase luminescence interference;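 active = mean inhibition above about 50% when retested at one dose, limit read from the data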;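 note: plate controls were DMSO wells with completed reaction for no effect and substrate without enzyme for full effect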
# Numbers without * were called inactive; i = inactive; . = not tested or not shown.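 Rule for the calls, unless noted: active = mean inhibition above about 50% in the one-dose retest (limit read from the data); inactive = the rest.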
SMILES,SENP8 block-1,Apaf1 inhib,SENP8 block-2,SENP7 block,SENP1 FRET inh,SENP6 block,SENP8 confirm,SENP6 conf,SENP7 confirm,Casp3 SENP sel,SENP luc ctr
O=C1CN(C(=O)c2ccc(Cl)c(S(=O)(=O)N3CCc4ccccc43)c2)c2ccccc2N1,9,1,4,7,-2,61*,-6,-8,-8,-4,-4
Cc1cc(C(=O)N/N=C/C(Cl)=C/c2ccccc2)c(C)o1,21,-1,28,53*,3,49,36,36,75*,42,40
CC(c1ccccc1)N1C(=O)c2ccc(C(=O)Nc3ccc(Br)cc3C(=O)O)cc2C1=O (stereo unspecified),13,16,-3,13,0,4,.,.,.,.,.
O=C(Nc1cccc(F)c1)Nc1ccccn1,3,-1,28,47,-12,58*,39,34,75*,54*,24
COc1ccc(N/N=C(/N=Nc2nc(C)cc(=O)[nH]2)c2ccccc2)cc1,19,12,36,35,5,68*,13,11,25,48,29
O=C(NCc1ccc(F)cc1)OC1CC2CC1[C@H]1CCCCN1C2=O (stereo partly specified),6,.,.,.,1,.,.,.,.,.,.
CCCNC(=O)C1(C)CCCN(C(=O)c2ccc(F)cc2Cl)C1 (stereo unspecified),3,.,.,.,-2,.,.,.,.,.,.
O=C(/C=C/c1ccc([N+](=O)[O-])cc1)Nc1cccnc1,23,3,33,58*,4,71*,48,64*,92*,77*,32
Cc1cc(C)c(C(=O)Nc2ccc3c(c2)OCCO3)c(C)c1,23,.,.,.,-2,.,.,.,.,.,.
CC(C)C(=O)NC(c1ccccc1)c1cc([N+](=O)[O-])c2cccnc2c1O (stereo unspecified),32,13,-3,2,-2,8,.,.,.,.,.
O=S(=O)(NCc1nnnn1-c1ccc(F)cc1)c1ccc(F)cc1,6,.,.,.,-3,.,.,.,.,.,.
CNc1snc(C)c1C(=O)OC(C)C(=O)Nc1ccc(F)cc1 (stereo unspecified),7,0,-6,7,-2,-7,.,.,.,.,.
COc1cccc(NC(=O)Cn2nnc(C(=O)Nc3ccccc3)c2N)c1,25,-6,3,1,1,2,.,.,.,.,.
O=C(/C=C/c1ccc2c(c1)OCO2)c1ccccn1,0,5,73*,71*,-93,75*,92*,89*,95*,69*,68*
CCN(CC)S(=O)(=O)c1ccc(N2CCOCC2)c(NS(=O)(=O)c2ccc(Cl)s2)c1,-6,.,.,.,-11,.,.,.,.,.,.
CN1CCN(c2ccccc2NC(=O)c2ccc(-c3ccc(Br)cc3)o2)CC1,-54,16,-4,5,-2,-13,.,.,.,.,.
CCC(CO)Oc1cc(NCc2ccc(O)cc2)c2ncn(C(C)C)c2c1 (stereo unspecified),16,4,4,8,0,14,.,.,.,.,.
COc1ccc2[nH]c(C(=O)Nc3ccc(C)c(F)c3)cc2c1,-282,-5,-3,1,1,-36,.,.,.,.,.
Cc1ccc(NC(=O)c2csc(-c3ccccc3)c2C)cc1,10,.,.,.,3,.,.,.,.,.,.
COc1cccc(/C=N/Nc2ccccc2C(=O)O)c1O,10,-2,88*,79*,0,93*,94*,94*,99*,92*,93*
